Source: ChEMBL document CHEMBL5058577, “EUbOPEN Chemogenomics Library 2 (Multiplex)” (2022)

Tested on: Fibroblast
Assay: Multiplex assay against human fibroblast
Assay type: toxicity, cell-based
Method in brief: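 Compound was added to live cells that had been stained at seeding with Hoechst33342, BioTracker Green Microtubule Cytoskeleton Dye, MitoTracker Red and Annexin V Alexa Fluor 680, and imaging followed on a CQ1 microscope at 37°C and 5% CO2. CellPathfinder machine-learning gating divided cells into Hoechst high-intensity objects or normal cells, normal cells into healthy, pyknosed or fragmented nuclei, and pyknosed cells into mitotic or apoptotic. Tubulin, mitochondrial-mass and membrane-permeability phenotypes are per cents of healthy-nucleus cells.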

[1] = 12 h, 1 µM, compound concentration 1 uM, replicate 1
[2] = 12 h, 1 µM, compound concentration 1 uM, replicate 2
[3] = 12 h, 10 µM, compound concentration 10 uM, replicate 1
[4] = 12 h, 10 µM, compound concentration 10 uM, replicate 2
[5] = 24 h, 1 µM, compound concentration 1 uM, replicate 1
[6] = 24 h, 1 µM, compound concentration 1 uM, replicate 2
[7] = 24 h, 10 µM, compound concentration 10 uM, replicate 1
[8] = 24 h, 10 µM, compound concentration 10 uM, replicate 2
[9] = 48 h, 1 µM, compound concentration 1 uM, replicate 1
[10] = 48 h, 1 µM, compound concentration 1 uM, replicate 2
[11] = 48 h, 10 µM, compound concentration 10 uM, replicate 1
[12] = 48 h, 10 µM, compound concentration 10 uM, replicate 2

COc1cc2nc(N3CCN(C(=O)c4ccco4)CC3)nc(N)c2cc1OC.Cl [PRAZOSIN HYDROCHLORIDE]
Population Apoptotic (%) [1]: 38% | Population Fragmented Nuclei (%) [1]: 22% | Population Healthy Nuclei (%) [1]: 57% | Population Hoechst High Intensity Objects (%) [1]: 1% | Population Membrane Permeable-Phenotype (%) [1]: 1% | Population Mitochondria Different-Phenotype (%) [1]: 1% | Population Mitotic Cells (%) [1]: 61% | Population Normal (%) [1]: 98% | Population Pyknosed Nuclei (%) [1]: 19% | Population Tubulin-Different-Phenotype (%) [1]: 26% | Total Cell Count [1]: 174 | Population Apoptotic (%) [2]: 49% | Population Fragmented Nuclei (%) [2]: 20% | Population Healthy Nuclei (%) [2]: 52% | Population Hoechst High Intensity Objects (%) [2]: 4% | Population Membrane Permeable-Phenotype (%) [2]: 5% | Population Mitochondria Different-Phenotype (%) [2]: 7% | Population Mitotic Cells (%) [2]: 50% | Population Normal (%) [2]: 95% | Population Pyknosed Nuclei (%) [2]: 27% | Population Tubulin-Different-Phenotype (%) [2]: 46% | Total Cell Count [2]: 194 | Population Apoptotic (%) [3]: 44% | Population Fragmented Nuclei (%) [3]: 23% | Population Healthy Nuclei (%) [3]: 64% | Population Hoechst High Intensity Objects (%) [3]: 1% | Population Membrane Permeable-Phenotype (%) [3]: 0% | Population Mitochondria Different-Phenotype (%) [3]: 7% | Population Mitotic Cells (%) [3]: 56% | Population Normal (%) [3]: 98% | Population Pyknosed Nuclei (%) [3]: 12% | Population Tubulin-Different-Phenotype (%) [3]: 49% | Total Cell Count [3]: 198 | Population Apoptotic (%) [4]: 31% | Population Fragmented Nuclei (%) [4]: 35% | Population Healthy Nuclei (%) [4]: 42% | Population Hoechst High Intensity Objects (%) [4]: 5% | Population Membrane Permeable-Phenotype (%) [4]: 9% | Population Mitochondria Different-Phenotype (%) [4]: 3% | Population Mitotic Cells (%) [4]: 68% | Population Normal (%) [4]: 94% | Population Pyknosed Nuclei (%) [4]: 21% | Population Tubulin-Different-Phenotype (%) [4]: 65% | Total Cell Count [4]: 155 | Population Apoptotic (%) [5]: 50% | Population Fragmented Nuclei (%) [5]: 20% | Population Healthy Nuclei (%) [5]: 63% | Population Hoechst High Intensity Objects (%) [5]: 2% | Population Membrane Permeable-Phenotype (%) [5]: 0% | Population Mitochondria Different-Phenotype (%) [5]: 2% | Population Mitotic Cells (%) [5]: 50% | Population Normal (%) [5]: 97% | Population Pyknosed Nuclei (%) [5]: 15% | Population Tubulin-Different-Phenotype (%) [5]: 28% | Total Cell Count [5]: 181 | Population Apoptotic (%) [6]: 45% | Population Healthy Nuclei (%) [6]: 57% | Population Hoechst High Intensity Objects (%) [6]: 7% | Population Membrane Permeable-Phenotype (%) [6]: 12% | Population Mitochondria Different-Phenotype (%) [6]: 3% | Population Mitotic Cells (%) [6]: 54% | Population Normal (%) [6]: 92% | Population Pyknosed Nuclei (%) [6]: 21% | Population Tubulin-Different-Phenotype (%) [6]: 58% | Total Cell Count [6]: 185 | Population Apoptotic (%) [7]: 46% | Population Fragmented Nuclei (%) [7]: 23% | Population Healthy Nuclei (%) [7]: 69% | Population Hoechst High Intensity Objects (%) [7]: 3% | Population Membrane Permeable-Phenotype (%) [7]: 0% | Population Mitochondria Different-Phenotype (%) [7]: 6% | Population Mitotic Cells (%) [7]: 53% | Population Normal (%) [7]: 96% | Population Pyknosed Nuclei (%) [7]: 6% | Population Tubulin-Different-Phenotype (%) [7]: 45% | Total Cell Count [7]: 201 | Population Apoptotic (%) [8]: 61% | Population Fragmented Nuclei (%) [8]: 35% | Population Healthy Nuclei (%) [8]: 49% | Population Hoechst High Intensity Objects (%) [8]: 7% | Population Membrane Permeable-Phenotype (%) [8]: 10% | Population Mitochondria Different-Phenotype (%) [8]: 11% | Population Mitotic Cells (%) [8]: 38% | Population Normal (%) [8]: 92% | Population Pyknosed Nuclei (%) [8]: 15% | Population Tubulin-Different-Phenotype (%) [8]: 73% | Total Cell Count [8]: 152 | Population Apoptotic (%) [9]: 52% | Population Fragmented Nuclei (%) [9]: 24% | Population Healthy Nuclei (%) [9]: 62% | Population Hoechst High Intensity Objects (%) [9]: 3% | Population Membrane Permeable-Phenotype (%) [9]: 0% | Population Mitochondria Different-Phenotype (%) [9]: 1% | Population Mitotic Cells (%) [9]: 47% | Population Normal (%) [9]: 96% | Population Pyknosed Nuclei (%) [9]: 13% | Population Tubulin-Different-Phenotype (%) [9]: 22% | Total Cell Count [9]: 182 | Population Apoptotic (%) [10]: 66% | Population Fragmented Nuclei (%) [10]: 29% | Population Healthy Nuclei (%) [10]: 56% | Population Membrane Permeable-Phenotype (%) [10]: 8% | Population Mitochondria Different-Phenotype (%) [10]: 6% | Population Mitotic Cells (%) [10]: 33% | Population Pyknosed Nuclei (%) [10]: 14% | Population Tubulin-Different-Phenotype (%) [10]: 57% | Total Cell Count [10]: 197 | Population Apoptotic (%) [11]: 66% | Population Fragmented Nuclei (%) [11]: 25% | Population Healthy Nuclei (%) [11]: 68% | Population Hoechst High Intensity Objects (%) [11]: 1% | Population Membrane Permeable-Phenotype (%) [11]: 0% | Population Mitochondria Different-Phenotype (%) [11]: 4% | Population Mitotic Cells (%) [11]: 33% | Population Normal (%) [11]: 98% | Population Pyknosed Nuclei (%) [11]: 6% | Population Tubulin-Different-Phenotype (%) [11]: 32% | Total Cell Count [11]: 201 | Population Apoptotic (%) [12]: 46% | Population Fragmented Nuclei (%) [12]: 42% | Population Healthy Nuclei (%) [12]: 49% | Population Hoechst High Intensity Objects (%) [12]: 5% | Population Membrane Permeable-Phenotype (%) [12]: 5% | Population Mitochondria Different-Phenotype (%) [12]: 5% | Population Mitotic Cells (%) [12]: 53% | Population Normal (%) [12]: 94% | Population Pyknosed Nuclei (%) [12]: 8% | Population Tubulin-Different-Phenotype (%) [12]: 48% | Total Cell Count [12]: 170
